Assay results reported in ChEMBL document CHEMBL1123469, “Synthesis and activity of 6-aryl-3-(hydroxypolymethyleneamino)pyridazines in animal models of epilepsy” (1986).

How the values were obtained:
Assay type in all cases: functional
Mus musculus [1] = experiment: Anticonvulsant activity when administered 100 mg/kg orally in mice Maximal electroshock (MES); conditions: route oral
Procedure, shortened: (§1)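 Female Swiss CD1 mice (18-23 g), groups of 10, were dosed orally at 20 mL/kg. Test compounds were given in dilute HCl (pH 3) and references in 5% gum tragacanth, 60 min before a 60-V alternating current for 0.3 s through corneal electrodes. Protection meant abolition of the hindlimb tonic extensor component.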

Mus musculus [2] = experiment: Evaluated for the sedative property by the rotarod test at 100 mg/kg.
Procedure, shortened: (§2)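 Motor coordination was tested on the rotorod in groups of 10 female Swiss CD1 mice (18-23 g). Drug or vehicle was given orally, test compounds in dilute HCl (pH 3), 60 min before testing.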

Mus musculus [3] = experiment: Evaluated for Bicuculline-induced seizures (anticonvulsant activity) when administered at 100 mg/kg orally in mice.; conditions: route oral
Procedure, shortened: (§3)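 Female Swiss CD1 mice (18-23 g) were dosed orally at 20 mL/kg, test compounds in dilute HCl (pH 3) and references in gum tragacanth. Protection against bicuculline- or pentylenetetrazole-induced clonic/tonic seizures and lethality was scored.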

Papio hamadryas = species on record: Papio hamadryas; experiment: Antagonist activity to generalized seizures Photically induced seizures in senegalese Papio papio baboons
Procedure, shortened: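 Naturally photosensitive baboons of both sexes (4-7 kg) were dosed orally, test compounds in dilute HCl (pH 3) and references in 5% gum tragacanth, at 4 mL/kg. They were photically stimulated at hourly intervals afterwards, and the myoclonic response was graded after Killam. Threshold active dose is the first dose that protected at least two of four animals for at least 2 h.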

Mus musculus [4] = experiment: Evaluated for Bicuculline-induced lethality (anticonvulsant activity) when administered orally in mice.; conditions: po
Procedure, shortened: (§4)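 Female Swiss albino CD1 mice (18-23 g), oral dosing (20 mL/kg); test compounds dissolved in dilute HCl (pH 3), reference drugs suspended in 5% gum tragacanth. Bicuculline challenge, scoring protection from seizures and from lethality. […] Weakly active agents reported as percent protected at the stated dose.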

Mus musculus [5] = experiment: Anticonvulsant activity in Clonic seizures when administered orally in mice; conditions: po; procedure, shortened: as §3
Mus musculus [6] = experiment: Anticonvulsant activity in tonic seizures when administered orally in mice; conditions: po
Mus musculus [7] = species on record: Mus musculus; experiment: Sedative properties by the rotarod test; procedure, shortened: as §2
Rattus norvegicus = species on record: Rattus norvegicus; experiment: Antagonist activity to generalized seizures kindled amygdaloid seizures in rats
Procedure, shortened: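 Male Sprague-Dawley rats (200-500 g), groups of 10, carried platinum electrodes in the right basolateral amygdala. They counted as kindled after stage-5 seizures on 3 consecutive days at 30-90 μA. A control stimulation was followed by an oral dose (5 mL/kg) and restimulation 1 h later. After-discharge duration and Racine seizure stage were compared with vehicle.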

Mus musculus [8] = species on record: Mus musculus; experiment: Sedative property by the rotarod test; procedure, shortened: as §2
Mus musculus [9] = experiment: Evaluated for anticonvulsant activity when administered orally in mice by Maximal electroshock (MES).; conditions: po; procedure, shortened: as §1
Mus musculus [10] = experiment: Evaluated for Bicuculline-induced seizures (anticonvulsant activity) when administered orally in mice.; conditions: po; procedure, shortened: as §3
Mus musculus [11] = experiment: Evaluated for Bicuculline-induced lethality (anticonvulsant activity) when administered 100 mg/kg orally in mice.; conditions: route oral; procedure, shortened: as §4
Mus musculus [12] = experiment: Anticonvulsant activity in Maximal electroshock (MES) when administered orally in mice; conditions: po; procedure, shortened: as §1

| Structure (SMILES) | Protected (Mus musculus [1]) [%] | Protected (Mus musculus [2]) [%] | Protected (Mus musculus [3]) [%] | ED50 (Mus musculus [4]) [mg/kg] | ED50 (Mus musculus [9]) [mg/kg] | other results |
| --- | --- | --- | --- | --- | --- | --- |
| OC1CCN(c2ccc(-c3cccs3)nn2)CC1 | 0 | 0 | 0 |  |  |  |
| OC1CCN(c2ccc(-c3ccccc3Cl)nn2)CC1 [LODAXAPRINE] |  |  |  | 34 |  | Threshold active dose (Papio hamadryas): 40 mg/kg; ED50 (Mus musculus [5]): 77 mg/kg; ED50 (Mus musculus [6]): 29 mg/kg; ED50 (Mus musculus [7]): 138 mg/kg; Threshold active dose (Rattus norvegicus): 20 mg/kg |
| O=COC1CCN(c2ccc(-c3ccc(Cl)cc3Cl)nn2)CC1 |  |  | 50 |  | 24 | ED50 (Mus musculus [8]): 69 mg/kg |
| Cc1ccc(-c2ccc(N3CCC(O)CC3)nn2)c(Cl)c1 |  |  |  | 16 | 21 | ED50 (Mus musculus [10]): 17 mg/kg; ED50 (Mus musculus [8]): 48 mg/kg |
| O=C(OC1CCN(c2ccc(-c3ccccc3Cl)nn2)CC1)c1ccc(Cl)cc1 | 0 | 0 | 0 |  |  |  |
| CC(C)(C)C(=O)OC1CCN(c2ccc(-c3ccccc3Cl)nn2)CC1 | 0 | 0 | 0 |  |  |  |
| Cc1cccc(-c2ccc(N3CCC(O)CC3)nn2)c1 |  | 0 | 30 | 50 | 36 |  |
| Cc1ccc(-c2ccc(N3CCC(O)CC3)nn2)cc1 |  | 0 | 0 |  | 73 | Protected (Mus musculus [11]): 50% |
| OC1CCN(c2ccc(-c3ccccc3Cl)nn2)C1 (stereo unspecified) | 30 | 0 | 40 |  |  |  |
| CNC(=O)OC1CCN(c2ccc(-c3ccc(Cl)c(Cl)c3)nn2)CC1 | 50 | 0 | 0 |  |  |  |
| CCCC(CCC)C(=O)[O-].[Na+] [VALPROATE SODIUM] |  |  |  | 246 |  | Threshold active dose (Papio hamadryas): 300 mg/kg; ED50 (Mus musculus [10]): 274 mg/kg; ED50 (Mus musculus [5]): 363 mg/kg; ED50 (Mus musculus [6]): 201 mg/kg; ED50 (Mus musculus [7]): 406 mg/kg; ED50 (Mus musculus [12]): 324 mg/kg; Threshold active dose (Rattus norvegicus): 200 mg/kg |
| Cc1ccccc1-c1ccc(N2CCC(O)CC2)nn1 |  |  |  | 60 | 30 | ED50 (Mus musculus [10]): 40 mg/kg |
| O=C1CCN(c2ccc(-c3ccccc3Cl)nn2)CC1 |  | 40 |  | 25 |  |  |
| COc1ccc(-c2ccc(N3CCC(O)CC3)nn2)cc1 | 50 | 0 | 20 |  |  |  |
| O=C(OC1CCN(c2ccc(-c3ccccc3Cl)nn2)CC1)C1CC1 | 60 | 0 |  | 71 |  |  |
| OC1CCN(c2ccc(-c3ccc(Cl)cc3)nn2)CC1 |  | 40 | 0 |  | 29 | Protected (Mus musculus [11]): 70% |
| O=C(Nc1cccc(Cl)c1)OC1CCN(c2ccc(-c3ccccc3Cl)nn2)CC1 | 35 | 0 | 0 |  |  |  |
| O=[N+]([O-])c1cccc(-c2ccc(N3CCC(O)CC3)nn2)c1 |  | 30 | 0 |  | 79 | Protected (Mus musculus [11]): 20% |
| CCC(=O)OC1CCN(c2ccc(-c3ccc(Cl)cc3Cl)nn2)CC1 |  |  |  | 13 | 50 | ED50 (Mus musculus [10]): 16 mg/kg; ED50 (Mus musculus [8]): 71 mg/kg |
| CCCC(=O)OC1CCN(c2ccc(-c3ccccc3Cl)nn2)CC1 |  | 0 |  | 30 |  |  |
| CCCC(=O)OC1CCN(c2ccc(-c3ccc(Cl)cc3Cl)nn2)CC1 |  |  |  | 30 | 50 | ED50 (Mus musculus [10]): 31 mg/kg; ED50 (Mus musculus [8]): 30 mg/kg |
| OC1CCN(c2ccc(-c3ccc(Cl)cc3Cl)nn2)CC1 [ENDIXAPRINE] |  |  |  | 8.5 |  | Threshold active dose (Papio hamadryas): 50 mg/kg; ED50 (Mus musculus [10]): 8.5 mg/kg; ED50 (Mus musculus [5]): 18 mg/kg; ED50 (Mus musculus [6]): 11 mg/kg; ED50 (Mus musculus [7]): 34 mg/kg; ED50 (Mus musculus [12]): 14 mg/kg; Threshold active dose (Rattus norvegicus): 20 mg/kg |
| Cc1cc(Cl)ccc1-c1ccc(N2CCC(O)CC2)nn1 |  |  |  | 10 | 10 | ED50 (Mus musculus [10]): 10 mg/kg; ED50 (Mus musculus [8]): 64 mg/kg |
| N#Cc1cccc(-c2ccc(N3CCC(O)CC3)nn2)c1 | 33 | 0 | 10 |  |  |  |
